The target in data set [1] is Sodium channel protein type 9 subunit alpha (Homo sapiens, UniProt Q15858). The experiment in a line: Blockade of human Nav1.7 by FRET assay. An outline of the steps:
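Functional membrane-potential assay of channel block on human Nav1.7; read-out is FRET between two membrane-associated dyes; IC50 in nM.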

In another data set the target is hERG (KCNH2) (Homo sapiens, UniProt Q12809). The data set can be described thus: Displacement of [35S]-MK0499 from human ERG receptor expressed in HEK293 cells at 10 uM. Format: cell-based. The conditions noted are these: HEK293 cells expressing human ERG, probe [35S]-MK0499. An outline of the steps:
(§1)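 Binding assay measuring displacement of radiolabelled ligand (35S-MK-0499 for hERG; 3H-diltiazem for Cav1.2); % inhibition at 10 µM test compound.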

Data set [2] has as its target Cav1.2 (L-type calcium channel subunit alpha-1C) (Homo sapiens, UniProt Q13936). The experiment in a line: Displacement of [3H]diltiazem from human Cav1.2 expressed in HEK293 cells at 10 uM. Format: cell-based. As to conditions: HEK293 cells expressing human Cav1.2, probe [3H]diltiazem. An outline of the steps: as §1
A general note: Loss of bound radioactivity is the signal in a displacement assay; it reports binding, not function.

Data set [3] in a line: Bioavailability in rat at 3.0 mg/kg, po. The format is ADME, organism-based. The conditions noted are these: in vivo.
The nature of data set [4]: Cmax in rat at 1.0 mg/kg, iv or 3.0 mg/kg, po. The format is ADME, organism-based. The conditions noted are these: in vivo.
The nature of data set [5]: Plasma clearance in rat at 1.0 mg/kg, iv or 3.0 mg/kg, po. Format: ADME, organism-based.
The nature of data set [6]: Half life in rat at 1.0 mg/kg, iv or 3.0 mg/kg, po. The format is ADME, organism-based. The conditions noted are these: in vivo.
In data set [7] the target is Voltage-dependent L-type calcium channel subunit alpha-1C (Homo sapiens, UniProt Q13936). The experiment in a line: Displacement of [3H]diltiazem from human Cav1.2 expressed in HEK293 cells. The format is cell-based. An outline of the steps:
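Cav1.2 binding assay measuring displacement of 3H-diltiazem.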

One may read the IC50 as the midpoint of a concentration-inhibition curve. As usually defined, the inhibition is the percentage by which the read-out fell short of the control. Usually bioavailability stands for the share of a dose that reaches the circulation, judged against a reference dose that is usually intravenous. Higher therefore signals good availability. The Cmax is the highest concentration seen after dosing. For orientation: half-life means the time needed for the level to fall by half in the phase considered. Read a high half-life as slow loss.

Some results are limits rather than exact numbers.

Sequence of Cav1.2 (L-type calcium channel subunit alpha-1C) (Q13936 whole entry): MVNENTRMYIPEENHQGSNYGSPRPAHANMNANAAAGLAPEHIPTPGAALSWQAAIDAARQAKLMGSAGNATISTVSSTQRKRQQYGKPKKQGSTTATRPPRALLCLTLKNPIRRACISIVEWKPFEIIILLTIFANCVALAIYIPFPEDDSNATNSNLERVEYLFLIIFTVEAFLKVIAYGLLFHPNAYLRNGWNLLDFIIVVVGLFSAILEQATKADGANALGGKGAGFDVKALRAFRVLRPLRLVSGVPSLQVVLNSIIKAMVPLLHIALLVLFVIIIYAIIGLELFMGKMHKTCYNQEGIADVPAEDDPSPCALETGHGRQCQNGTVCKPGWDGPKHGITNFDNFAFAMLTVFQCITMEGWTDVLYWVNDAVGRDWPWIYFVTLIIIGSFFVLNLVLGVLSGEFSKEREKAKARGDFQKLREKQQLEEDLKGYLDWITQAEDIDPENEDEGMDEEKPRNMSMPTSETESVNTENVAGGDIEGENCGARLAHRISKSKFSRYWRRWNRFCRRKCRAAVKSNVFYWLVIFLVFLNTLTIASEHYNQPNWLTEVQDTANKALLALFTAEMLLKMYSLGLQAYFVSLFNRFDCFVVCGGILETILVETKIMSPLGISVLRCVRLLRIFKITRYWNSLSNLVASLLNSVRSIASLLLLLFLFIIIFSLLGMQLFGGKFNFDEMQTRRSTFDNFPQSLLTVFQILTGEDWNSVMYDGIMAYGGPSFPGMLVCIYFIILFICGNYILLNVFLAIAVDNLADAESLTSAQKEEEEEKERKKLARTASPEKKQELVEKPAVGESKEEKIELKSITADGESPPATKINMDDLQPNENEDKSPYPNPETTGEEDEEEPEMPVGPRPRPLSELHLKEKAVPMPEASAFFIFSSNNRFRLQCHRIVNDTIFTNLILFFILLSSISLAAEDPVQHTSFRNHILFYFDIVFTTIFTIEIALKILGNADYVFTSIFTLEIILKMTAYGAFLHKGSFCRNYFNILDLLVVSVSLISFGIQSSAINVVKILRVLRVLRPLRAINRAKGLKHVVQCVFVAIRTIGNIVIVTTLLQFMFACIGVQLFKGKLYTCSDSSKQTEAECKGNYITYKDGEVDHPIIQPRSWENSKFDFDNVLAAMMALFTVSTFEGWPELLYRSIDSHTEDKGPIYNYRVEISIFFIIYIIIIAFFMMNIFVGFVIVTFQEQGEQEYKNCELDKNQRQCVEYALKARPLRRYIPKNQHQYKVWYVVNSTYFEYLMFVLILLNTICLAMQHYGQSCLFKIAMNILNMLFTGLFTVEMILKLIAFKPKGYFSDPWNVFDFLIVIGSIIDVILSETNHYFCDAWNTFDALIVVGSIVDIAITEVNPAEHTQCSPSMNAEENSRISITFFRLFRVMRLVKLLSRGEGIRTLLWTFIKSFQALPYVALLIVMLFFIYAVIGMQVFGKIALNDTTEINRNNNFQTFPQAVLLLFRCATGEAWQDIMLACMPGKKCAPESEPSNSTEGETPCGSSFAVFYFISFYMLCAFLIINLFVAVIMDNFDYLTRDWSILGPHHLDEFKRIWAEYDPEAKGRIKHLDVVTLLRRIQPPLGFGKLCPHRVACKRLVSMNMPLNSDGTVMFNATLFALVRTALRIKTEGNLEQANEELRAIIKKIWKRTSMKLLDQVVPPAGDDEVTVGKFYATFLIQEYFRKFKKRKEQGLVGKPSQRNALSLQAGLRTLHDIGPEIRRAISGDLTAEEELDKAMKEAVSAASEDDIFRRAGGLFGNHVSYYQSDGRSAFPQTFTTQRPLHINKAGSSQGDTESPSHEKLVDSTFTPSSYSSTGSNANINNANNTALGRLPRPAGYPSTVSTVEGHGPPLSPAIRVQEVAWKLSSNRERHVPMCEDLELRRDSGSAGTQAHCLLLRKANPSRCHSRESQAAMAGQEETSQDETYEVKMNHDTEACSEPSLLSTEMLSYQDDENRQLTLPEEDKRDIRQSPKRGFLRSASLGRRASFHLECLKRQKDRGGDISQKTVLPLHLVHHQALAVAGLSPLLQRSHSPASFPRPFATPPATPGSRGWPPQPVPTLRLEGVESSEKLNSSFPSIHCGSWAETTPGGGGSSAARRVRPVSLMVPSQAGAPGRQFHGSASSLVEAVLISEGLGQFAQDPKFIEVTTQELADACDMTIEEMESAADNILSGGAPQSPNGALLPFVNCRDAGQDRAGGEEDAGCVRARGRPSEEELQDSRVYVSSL
Sequence of Sodium channel protein type 9 subunit alpha (Q15858 whole entry): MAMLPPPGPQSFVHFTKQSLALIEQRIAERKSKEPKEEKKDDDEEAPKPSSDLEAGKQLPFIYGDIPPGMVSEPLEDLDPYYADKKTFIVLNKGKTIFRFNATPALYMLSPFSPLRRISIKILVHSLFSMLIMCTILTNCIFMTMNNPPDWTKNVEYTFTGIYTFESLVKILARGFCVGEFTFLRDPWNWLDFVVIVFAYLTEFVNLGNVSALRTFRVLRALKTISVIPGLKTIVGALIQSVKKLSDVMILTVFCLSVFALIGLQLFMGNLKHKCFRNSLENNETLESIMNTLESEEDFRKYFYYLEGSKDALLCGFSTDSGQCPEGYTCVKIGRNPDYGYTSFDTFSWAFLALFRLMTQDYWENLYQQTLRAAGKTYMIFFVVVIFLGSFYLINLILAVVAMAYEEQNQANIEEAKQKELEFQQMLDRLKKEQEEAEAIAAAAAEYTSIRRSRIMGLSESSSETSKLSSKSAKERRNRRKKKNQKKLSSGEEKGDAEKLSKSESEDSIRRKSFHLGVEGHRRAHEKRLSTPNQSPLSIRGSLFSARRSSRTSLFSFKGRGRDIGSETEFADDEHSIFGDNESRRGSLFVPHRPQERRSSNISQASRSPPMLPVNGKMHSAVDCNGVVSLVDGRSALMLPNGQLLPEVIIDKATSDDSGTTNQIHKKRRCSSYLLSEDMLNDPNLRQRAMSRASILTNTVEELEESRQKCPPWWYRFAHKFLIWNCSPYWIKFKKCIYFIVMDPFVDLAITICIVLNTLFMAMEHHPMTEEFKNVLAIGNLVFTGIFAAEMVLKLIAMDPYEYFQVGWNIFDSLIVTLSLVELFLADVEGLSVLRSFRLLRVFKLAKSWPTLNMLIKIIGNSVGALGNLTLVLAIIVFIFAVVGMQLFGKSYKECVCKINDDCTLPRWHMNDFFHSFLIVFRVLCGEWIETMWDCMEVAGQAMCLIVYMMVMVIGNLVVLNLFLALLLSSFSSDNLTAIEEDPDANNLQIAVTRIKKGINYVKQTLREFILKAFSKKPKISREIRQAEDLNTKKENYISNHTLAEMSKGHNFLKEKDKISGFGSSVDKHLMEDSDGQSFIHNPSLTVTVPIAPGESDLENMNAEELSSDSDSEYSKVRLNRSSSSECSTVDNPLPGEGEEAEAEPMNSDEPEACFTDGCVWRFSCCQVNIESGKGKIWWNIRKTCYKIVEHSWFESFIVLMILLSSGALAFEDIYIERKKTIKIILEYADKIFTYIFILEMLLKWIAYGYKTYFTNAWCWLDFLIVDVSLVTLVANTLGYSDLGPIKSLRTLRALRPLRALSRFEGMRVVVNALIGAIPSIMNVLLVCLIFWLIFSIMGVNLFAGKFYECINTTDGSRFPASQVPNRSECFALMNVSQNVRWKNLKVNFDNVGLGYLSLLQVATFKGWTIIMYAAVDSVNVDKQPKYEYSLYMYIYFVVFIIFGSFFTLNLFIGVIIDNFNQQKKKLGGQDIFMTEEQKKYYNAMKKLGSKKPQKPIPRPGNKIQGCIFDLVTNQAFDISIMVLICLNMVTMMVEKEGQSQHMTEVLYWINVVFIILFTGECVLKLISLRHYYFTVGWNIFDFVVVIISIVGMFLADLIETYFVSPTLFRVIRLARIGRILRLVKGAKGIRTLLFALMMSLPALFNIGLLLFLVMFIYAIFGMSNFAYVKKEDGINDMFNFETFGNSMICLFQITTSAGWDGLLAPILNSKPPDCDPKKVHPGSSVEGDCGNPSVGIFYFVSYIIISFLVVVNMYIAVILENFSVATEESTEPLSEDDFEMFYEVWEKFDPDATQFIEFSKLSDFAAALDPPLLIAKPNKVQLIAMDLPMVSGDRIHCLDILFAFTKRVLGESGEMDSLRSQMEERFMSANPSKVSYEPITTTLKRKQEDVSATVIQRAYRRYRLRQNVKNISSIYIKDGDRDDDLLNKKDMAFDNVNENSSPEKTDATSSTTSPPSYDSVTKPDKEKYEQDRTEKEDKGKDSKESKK
Sequence of Voltage-dependent L-type calcium channel subunit alpha-1C (Q13936 whole entry): as the sequence (Q13936 whole entry) above

As to `CN1C(=O)[C@H](NC(=O)[C@@H](CCc2ccccc2)NC(=O)OC(C)(C)C)N=C(c2ccccc2)c2ccccc21`, the 50% inhibitory concentration (IC50) in data set [1] stood at 0.238 µM.

Regarding `CC(C)N1C(=O)[C@H](NC(=O)[C@@H](Cc2c(F)cccc2F)NC(=O)OC(C)(C)C)CCc2ccccc21`, the inhibition at 10 µM worked out at 4% on hERG (KCNH2) and 36% in data set [2]. In data set [1], this compound had an IC50 of 0.014 µM.

Regarding `CN1C(=O)[C@H](NC(=O)[C@@H](Cc2ccccc2)NCCC(C)(C)C)N=C(c2ccccc2)c2ccccc21`, the IC50 in data set [1] was above 1 µM.

As to `CC(C)N1C(=O)[C@H](NC(=O)[C@@H](Cc2cccc(F)c2C(F)(F)F)NC(=O)OC(C)(C)C)CCc2ccccc21`, the inhibition at 10 µM on hERG (KCNH2) was 39%; in data set [2] it was 87%. Besides, in data set [1], the IC50 is 0.065 µM.

For `CC(C)N1C(=O)[C@H](NC(=O)[C@@H](Cc2cc(F)ccc2F)NC(=O)OC(C)(C)C)CCc2ccccc21`, the inhibition at 10 µM was determined as 6% at hERG (KCNH2) and 24% in data set [2]. Besides, it took 0.023 µM to reach half-maximal inhibition in data set [1] (IC50).

As for `CN1C(=O)[C@H](NC(=O)[C@@H](Cc2ccccc2F)NC(=O)OC(C)(C)C)N=C(c2ccccc2)c2ccccc21`, inhibition in data set [1] was half-maximal at 0.087 µM (IC50).

The compound `CC(C)(C)OC(=O)N[C@H](Cc1ccccc1)C(=O)N[C@@H]1CCc2ccccc2N(CC(F)(F)F)C1=O` showed an inhibition at 10 µM on hERG (KCNH2) of 16%. Further, half-maximal inhibition in data set [1] (IC50) required 0.15 µM.

Turning to `CN1C(=O)[C@H](NC(=O)[C@@H](Cc2ccccc2)NC(=O)OC(C)(C)C)CCc2ccccc21`, the IC50 in data set [1] worked out at 0.192 µM.

Consider `CN1C(=O)[C@H](NC(=O)[C@@H](Cc2ccccc2)NS(=O)(=O)c2ccccc2)N=C(c2ccccc2)c2ccccc21`, for which the half-inhibitory concentration (IC50) in data set [1] is above 1 µM.

Consider `CN1CCCC[C@@H](NC(=O)[C@@H](Cc2ccccc2)NC(=O)OC(C)(C)C)C1=O`, for which the half-maximal inhibitory concentration (IC50) in data set [1] was above 1 µM.

In the case of `CC(C)N1C(=O)[C@H](NC(=O)[C@@H](Cc2ccccc2F)NC(=O)OC(C)(C)C)CCc2ccccc21`, the inhibition at 10 µM at hERG (KCNH2) was found to be 8%; in data set [2] it was 11%. Besides, the bioavailability in data set [3] came out at 14%. In data set [4], this compound returned a Cmax of 0.1 µM. Further, the clearance in data set [5] came out at 2.46 L/h/kg. In addition, in data set [6], the half-life was 1.5 h. This compound also had a half-inhibitory concentration (IC50) in data set [1] of 0.044 µM.

As for `CC(C)N1C(=O)[C@H](NC(=O)[C@@H](Cc2c(F)cccc2C(F)(F)F)NC(=O)OC(C)(C)C)CCc2ccccc21`, the values for the inhibition at 10 µM (at hERG (KCNH2); in data set [2]) were 43% and 81%, respectively. Moreover, in data set [3], the bioavailability came to 28%. This compound came in with a Cmax in data set [4] of 0.33 µM. The compound also displayed a clearance in data set [5] of 1.92 L/h/kg. In data set [6], this compound showed a half-life of 2.5 h. In data set [1], this compound had an IC50 of 0.032 µM.

Take `CC(C)N1C(=O)[C@H](NC(=O)[C@@H](Cc2cccc(C(F)(F)F)c2)NC(=O)OC(C)(C)C)CCc2ccccc21`: the inhibition at 10 µM at hERG (KCNH2) was determined as 15%; in data set [2], 19%. Moreover, half-maximal inhibition in data set [1] (IC50) was put at 0.295 µM.

`CC(C)S(=O)(=O)N[C@H](Cc1ccccc1)C(=O)N[C@@H]1N=C(c2ccccc2)c2ccccc2N(C)C1=O` registered an IC50 in data set [1] above 1 µM.

In data set [1], `CN1C(=O)[C@H](NC(=O)[C@@H](Cc2ccccc2)NC(=O)C2CC2)N=C(c2ccccc2)c2ccccc21` gave an IC50 above 1 µM.

`CC(C)N1C(=O)[C@H](NC(=O)[C@@H](Cc2cccc(F)c2)NC(=O)OC(C)(C)C)CCc2ccccc21`: the inhibition at 10 µM on hERG (KCNH2) came to 8%; in data set [2], 0%. Besides, it took 0.009 µM to reach half-maximal inhibition in data set [1] (IC50).

For `CN1C(=O)[C@H](NC(=O)[C@@H](Cc2ccccc2)NC(=O)OCc2ccccc2)N=C(c2ccccc2)c2ccccc21`, the midpoint of inhibition in data set [1], the IC50, lay at 0.15 µM.

`COC(=O)N[C@H](Cc1ccccc1)C(=O)N[C@@H]1N=C(c2ccccc2)c2ccccc2N(C)C1=O` registered a 50% inhibitory concentration (IC50) in data set [1] above 1 µM.

Take `CC(C)(C)OC(=O)N[C@@H](CN[C@@H]1CCc2ccccc2N(CC(F)(F)F)C1=O)Cc1ccccc1`: on hERG (KCNH2), the inhibition at 10 µM came to 79%. The compound also showed an IC50 in data set [1] of 0.885 µM.

`CC(C)N1C(=O)[C@H](NC(=O)[C@@H](Cc2ccc(C(F)(F)F)cc2)NC(=O)OC(C)(C)C)CCc2ccccc21` gave an IC50 in data set [1] above 1 µM.

Compound `CC(C)N1C(=O)[C@H](NC(=O)[C@@H](Cc2ccccc2)NC(=O)OC(C)(C)C)CCc2ccccc21` showed an inhibition at 10 µM on hERG (KCNH2) of 6%. This compound had a concentration for half-maximal inhibition (IC50) in data set [1] of 0.045 µM.

In the case of `CN1C[C@H](NC(=O)[C@@H](Cc2ccccc2)NC(=O)OC(C)(C)C)CCc2ccccc21`, testing at 10 µM on hERG (KCNH2) gave an inhibition of 28%. Moreover, the half-inhibitory concentration (IC50) in data set [1] was above 1 µM.

`CC(C)N1C(=O)[C@H](NC(=O)[C@H](Cc2ccccc2OC(F)(F)F)NC(=O)OC(C)(C)C)CCc2ccccc21` registered an inhibition at 10 µM on hERG (KCNH2) of 0%. Moreover, the IC50 in data set [1] was 0.214 µM.

Take `CC(C)(C)OC(=O)N[C@H](Cc1ccccc1)C(=O)N[C@@H]1CCc2ccccc2N(CC(F)(F)F)C1`: at 10 µM the inhibition on hERG (KCNH2) was 40%. The compound further yielded an IC50 in data set [1] of 0.145 µM.

As for `CN1C(=O)[C@H](NC(=O)[C@H](NC(=O)OC(C)(C)C)c2ccccc2)N=C(c2ccccc2)c2ccccc21`, in data set [1], the IC50 was determined as 0.375 µM.

In data set [1], `CN1C(=O)[C@H](NC(=O)[C@@H](Cc2cscn2)NC(=O)OC(C)(C)C)N=C(c2ccccc2)c2ccccc21` yielded a concentration for half-maximal inhibition (IC50) of 0.684 µM.

As for `CC(C)N1C(=O)[C@@H](NC(=O)[C@@H](Cc2ccccc2OC(F)(F)F)NC(=O)OC(C)(C)C)CCc2ccccc21`, the inhibition at 10 µM on hERG (KCNH2) is 20%. The same compound had a bioavailability in data set [3] of 15%. The compound further returned a Cmax in data set [4] of 0.14 µM. Also, in data set [5], the clearance turned out to be 3.3 L/h/kg. For the same compound, in data set [6], the half-life is 2.1 h. Also, the IC50 in data set [7] was found to be 1.73 µM; in data set [1], 0.032 µM.

Compound `CN1C(=O)[C@H](NC(=O)[C@@H](Cc2cnc[nH]2)NC(=O)OC(C)(C)C)N=C(c2ccccc2)c2ccccc21` showed an IC50 in data set [1] above 1 µM.

On to `CN1C(=O)[C@H](NC(=O)[C@@H](Cc2ccccc2)N(C)C(=O)OC(C)(C)C)N=C(c2ccccc2)c2ccccc21`, for which, in data set [1], the IC50 is above 1 µM.

For the compound `CC(C)(C)OC(=O)N[C@H](Cc1ccccc1)C(=O)N[C@@H]1CCc2ccccc2N(CC2CC2)C1=O`, on hERG (KCNH2), the inhibition at 10 µM stood at 15%. The compound also returned an IC50 in data set [1] of 0.078 µM.

`CN1C(=O)[C@H](NC(=O)[C@@H](CC2CCCCC2)NC(=O)OC(C)(C)C)N=C(c2ccccc2)c2ccccc21` yielded an IC50 in data set [1] above 1 µM.

`CN1C(=O)[C@H](NC(=O)[C@H](N)Cc2ccccc2)N=C(c2ccccc2)c2ccccc21`: the concentration for half-maximal inhibition (IC50) in data set [1] was above 1 µM.

Consider `CN1C(=O)[C@H](NC(=O)[C@@H](Cc2ccccc2)NC(=O)OC(C)(C)C)N=C(c2ccccc2)c2ccccc21`, for which the IC50 in data set [1] was found to be 0.125 µM.

At hERG (KCNH2), `CC(C)N1C(=O)[C@H](NC(=O)[C@@H](Cc2ccccc2C(F)(F)F)NC(=O)OC(C)(C)C)CCc2ccccc21` came in with an inhibition at 10 µM of 34%. In addition, the bioavailability in data set [3] turned out to be 35%. Moreover, the concentration in data set [4] peaked (Cmax) at 0.3 µM. In addition, the clearance in data set [5] turned out to be 3 L/h/kg. In addition, in data set [6], the half-life is 2.1 h. Further, the IC50 in data set [1] was found to be 0.137 µM.

`CN1C(=O)[C@H](NC(=O)[C@@H](Cc2ccccc2)NC(=O)C23CC4CC(CC(C4)C2)C3)N=C(c2ccccc2)c2ccccc21` had an IC50 in data set [1] of 0.42 µM.

In turn, `CN1C(=O)[C@H](NC(=O)CCc2ccccc2)N=C(c2ccccc2)c2ccccc21` returned an IC50 in data set [1] above 1 µM.

In data set [1], `CN1C(=O)[C@H](NC(=O)[C@@H](Cc2cccnc2)NC(=O)OC(C)(C)C)N=C(c2ccccc2)c2ccccc21` yielded an IC50 of 0.978 µM.

With `CN1C(=O)[C@H](NC(=O)[C@@H](Cc2ccccc2)NS(C)(=O)=O)N=C(c2ccccc2)c2ccccc21`, the half-maximal inhibitory concentration (IC50) in data set [1] is above 1 µM.

With `CC(C)N1C(=O)[C@H](NC(=O)[C@@H](Cc2ccc(F)cc2)NC(=O)OC(C)(C)C)CCc2ccccc21`, the inhibition at 10 µM (at hERG (KCNH2); in data set [2]) was 0% each time. The compound further came in with an IC50 in data set [1] of 0.098 µM.

In data set [1], `CN1C(=O)[C@H](NC(=O)[C@@H](Cc2ccc(F)cc2)NC(=O)OC(C)(C)C)N=C(c2ccccc2)c2ccccc21` registered an IC50 of 0.071 µM.

In data set [1], `CN1C(=O)[C@H](NC(=O)[C@@H](Cc2ccccc2)NC(=O)C(C)(C)C)N=C(c2ccccc2)c2ccccc21` displayed a half-maximal inhibitory concentration (IC50) of 0.38 µM.

In data set [1], `C[C@@H](NC(=O)OC(C)(C)C)C(=O)N[C@@H]1N=C(c2ccccc2)c2ccccc2N(C)C1=O` yielded a half-maximal inhibitory concentration (IC50) above 1 µM.

These data come from ChEMBL document CHEMBL1140675, “Discovery of a novel class of benzazepinone Na(v)1.7 blockers: potential treatments for neuropathic pain” (Bioorg Med Chem Lett, 2007).
